Data on two molecules can be found in paper PMC3378324 (Febs Letters, 2012).

Data set [1] relates to Hck-SH3, Fyn(WT)-SH3, and Fyn(R96I)-SH3. The data set is described as follows: NMR 1H-15N HSQC, comparison across SH3 domains. Format: binding. Conditions: 1 equivalent of ALIXV+PRR.
For a further data set, the system named is Fyn(R96I)-SH3-GST. The data set can be described thus: GST pull-down, SDS-PAGE and Coomassie blue staining. Format: binding. The conditions noted are these: in vitro. An outline of the steps:
(§1)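 Partner protein: human Alix fragment ALIX_V+PRR (residues 362–760, V domain plus SH3-binding proline-rich region), expressed with an N-terminal His6-Smt3 tag in E. coli BL21(DE3). Baits were GST-fused SH3 domains (Hck; Fyn wild-type; Fyn RT-loop mutant with Arg96 replaced by Ile). In vitro GST pull-down; bound protein resolved by SDS-PAGE and visualised by Coomassie blue staining.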

For another data set, the system named is Hck-SH3-GST. The data set is described as above. It counts as binding, human. The conditions noted are these: in vitro. An outline of the steps: as §1
For data set [2] the following is noted: SAXS; apo; compared with 190 ± 10 Å; ref [12]; cited from earlier work.
For a further data set, the system named is Hck. The conditions noted are these: ref [12]; cited from earlier work.

B1: ALIXV+PRR: Human Alix recombinant construct (ALIXV+PRR) consisting of residues 362–760 (protein)
chain: SVQQSLAAYNQRKADLVNRSIAQMREATTLANGVLASLNLPAAIEDVSGDTVPQSILTKSRSVIEQGGIQTVDQLIKELPELLQRNREILDESLRLLDEEEATDNDLRAKFKERWQRTPSNELYKPLRAEGTNFRTVLDKAVQADGQVKECYQSHRDTIVLLCKPEPELNAAIPSANPAKTMQGSEVVNVLKSLLSNLDEVKKEREGLENDLKSVNFDMTSKFLTALAQDGVINEEALSVTELDRVYGGLTTKVQESLKKQEGLLKNIQVSHQEFSKMKQSNNEANLREEVLKNLATAYDNFVELVANLKEGTKFYNELTEILVRFQNKCSDIVFARKTERDELLKDLQQSIAREPSAPSIPTPAYQSSPAGGHAPTPPTPAPRTMPPTKPQPPARPPP
modifications: left off: His6-Smt3, N-terminal, state not stated
For B1, the “involvement of nSrc loop, Hck-SH3 versus Fyn(R96I)-SH3” value in data set [1] is listed as “the nSrc loop seems to be more involved in the Hck-SH3–ALIXV+PRR interaction than in the Fyn(R96I)-SH3–ALIXV+PRR interaction”. Besides, the GST pull-down binding entry with Fyn(R96I)-SH3-GST and in the data set on Hck-SH3-GST was “binding” in each case. For the same molecule, the “maximum diameter (Dm) compared with Fyn(R96I)-SH3-bound ALIXV+PRR” value in data set [2] is recorded as “the same”.

B2: Alix: ALG-2 (apoptosis-linked gene 2)-interacting protein X, an adapter protein (protein, UniProt Q8WUM4 2-868, looked up)
Programmed cell death …: ATFISVQLKKTSEVDLAKPLVKFIQQTYPSGGEEQAQYCRAAEELSKLRRAAVGRPLDKHEGALETLLRYYDQICSIEPKFPFSENQICLTFTWKDAFDKGSLFGGSVKLALASLGYEKSCVLFNCAALASQIAAEQNLDNDEGLKIAAKHYQFASGAFLHIKETVLSALSREPTVDISPDTVGTLSLIMLAQAQEVFFLKATRDKMKDAIIAKLANQAADYFGDAFKQCQYKDTLPKEVFPVLAAKHCIMQANAEYHQSILAKQQKKFGEEIARLQHAAELIKTVASRYDEYVNVKDFSDKINRALAAAKKDNDFIYHDRVPDLKDLDPIGKATLVKSTPVNVPISQKFTDLFEKMVPVSVQQSLAAYNQRKADLVNRSIAQMREATTLANGVLASLNLPAAIEDVSGDTVPQSILTKSRSVIEQGGIQTVDQLIKELPELLQRNREILDESLRLLDEEEATDNDLRAKFKERWQRTPSNELYKPLRAEGTNFRTVLDKAVQADGQVKECYQSHRDTIVLLCKPEPELNAAIPSANPAKTMQGSEVVNVLKSLLSNLDEVKKEREGLENDLKSVNFDMTSKFLTALAQDGVINEEALSVTELDRVYGGLTTKVQESLKKQEGLLKNIQVSHQEFSKMKQSNNEANLREEVLKNLATAYDNFVELVANLKEGTKFYNELTEILVRFQNKCSDIVFARKTERDELLKDLQQSIAREPSAPSIPTPAYQSSPAGGHAPTPPTPAPRTMPPTKPQPPARPPPPVLPANRAPSATAPSPVGAGTAAPAPSQTPGSAPPPQAQGPPYPTYPGYPGYCQMPMPMGYNPYAYGQYNMPYPPVYHQSPGQAPYPGPQQPSYPFPQPPQQSYYPQQ
Take B2: the “binding to and activation of Hck” value in the data set on Hck is “binds to and activates Hck”.
